This note sets out measurements from ChEMBL document CHEMBL4049418, “6-OH-Phenanthroquinolizidine Alkaloid and Its Derivatives Exert Potent Anticancer Activity by Delaying S Phase Progression” (J Med Chem, 2017).

Assay [1] concerns Bel-7402. The assay can be described thus: Induction of apoptosis in human Bel7402 cells assessed as viable cells at 0.1 uM after 72 hrs by Annexin V/propidium iodide staining based flow cytometric analysis (reference value: 92.4%). Format: functional. The settings on record: Bel-7402, 72 h, read-out: Activity. A general note: A flow cytometer gives signals particle by particle.

A further assay concerns HL-60. The assay can be described thus: Antiproliferative activity against human HL60 cells after 72 hrs by MTT assay. Format: functional, cell-based. The following applies: HL-60, 72 h. The method, boiled down: (§1)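 Cells seeded and dosed in triplicate for 72 h. Suspension lines (HL-60, K-562, K562/ADR, HL-60/MX2) were read by MTT: 5 mg/mL MTT stock added, 4 h at 37 °C, formazan dissolved in 10% SDS/5% isobutanol/10 mM HCl, A570. Adherent lines were read by SRB: fixed with cold 10% TCA, stained with 0.4% SRB in 1% acetic acid, A540. IC50 from four-parameter logistic fit; mean of ≥3 independent experiments.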
On the technique in general: Tetrazolium dyes change colour on reduction, which living cells bring about.

The test system of assay [2] is Bel-7402. The assay is described as follows: Inhibition of DNA synthesis in human Bel7402 cells assessed as reduction in BrdU incorporation preincubated for 1 hr followed by BrdU addition for 30 mins by FITC/propidium iodide staining based flow cytometry. Format: functional, cell-based. Summed up:
(§2)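 BEL-7402 cells (3 × 10⁵ per well) exposed to compounds 1 h, then labeled with 10 μM BrdU for 30 min; trypsinized, fixed in 70% ethanol at −20 °C ≥1 h, 2 N HCl 20 min, neutralized with 0.1 M borate, stained with anti-BrdU-FITC plus PI 30 min; BrdU-positive cells quantified by flow cytometry; three independent experiments, mean + SD.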

Assay [3] concerns Bel-7402. The assay can be described thus: Inhibition of colony formation in human Bel7402 cells after 24 hrs by SRB staining-based plate colony formation assay. Format: functional, cell-based. Summed up: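 BEL-7402 cells seeded at 200 per well, treated in triplicate 24 h, washed twice with PBS, then grown 12 days in fresh medium; colonies stained with SRB and those ≥1 mm diameter counted; three independent experiments, mean ± SD.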

Assay [4] deals with Bel-7402. The assay can be described thus: Induction of apoptosis in human Bel7402 cells assessed as early apoptotic cells at 10 nM after 72 hrs by Annexin V/propidium iodide staining based flow cytometric analysis (reference value: 3.66%). Format: functional. The method, boiled down: (§3)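 BEL-7402 cells (3 × 10⁵ per well, 6-well plates) exposed for 72 h. Harvested, PBS-washed, resuspended in cold binding buffer with annexin V–FITC and PI, and stained 15 min in the dark at room temperature. Early apoptotic, late apoptotic and necrotic fractions quantified by flow cytometry.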

Another assay has as its system U-118-MG. The assay is described as follows: Antiproliferative activity against human U118MG cells after 72 hrs by SRB assay. Format: functional, cell-based. The following applies: pooled result: one value given for 25 cell lines, strains, targets or settings. The method, boiled down: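 Adherent cells seeded in 96-well plates and exposed in triplicate to compound for 72 h at 37 °C, humidified. Fixed with 10% ice-cold trichloroacetic acid, stained with 0.4% sulforhodamine B in 1% acetic acid, and absorbance read at 540 nm. IC50 fitted by four-parameter logistic; mean of at least three independent experiments.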
In general terms: In SRB staining, fixed cells bind dye roughly in proportion to their protein.

The test system of assay [5] is Bel-7402. The assay is described as follows: Induction of apoptosis in human Bel7402 cells assessed as early apoptotic cells at 0.1 uM after 72 hrs by Annexin V/propidium iodide staining based flow cytometric analysis (reference value: 3.66%). It counts as functional. The method, boiled down:
as §3

For the next assay, the system named is K562. The assay is described as follows: Antiproliferative activity against human K562 cells after 72 hrs by MTT assay. Format: functional, cell-based. The following applies: K562, 72 h. Summed up:
as §1

Assay [6] is described as follows: Resistance factor, ratio of IC50 for human K562/ADR cells to IC50 for human K562 cells. It counts as functional. Summed up:
(§4)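 72 h treatment in triplicate; suspended lines (HL-60, K-562, K562/ADR, HL-60/MX2) read by MTT (4 h, SDS/isobutanol/HCl solubilization, 570 nm); adherent KB and KB/VCR (MEM, 10% FBS) by SRB after TCA fixation (540 nm); IC₅₀ by four-parameter logistic fit, mean of ≥3 independent experiments.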

Assay [7] relates to Bel-7402. The assay is described as follows: Induction of DNA damage in human Bel7402 cells assessed as increase in gamma-H2AX levels at 1 to 100 nM after 1 hr by Western blot analysis. It counts as functional, cell-based. Summed up:
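BEL-7402 cells (1.5 × 10⁵ per well, 12-well plates) exposed to compounds for 1 h. Phospho-Chk1 Ser345, phospho-Chk2 Thr68 and γH2AX detected by Western blot. Camptothecin at 1 μM served as the DNA-damage reference.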

Assay [8] concerns Bel-7402. The assay can be described thus: Induction of apoptosis in human Bel7402 cells assessed as necrotic cells at 0.1 uM after 72 hrs by Annexin V/propidium iodide staining based flow cytometric analysis (reference value: 0.38%). It counts as functional. Summed up: as §3
Assay [9] can be described thus: Antiproliferative activity against human KB/VCR cells after 72 hrs by SRB assay. It counts as functional, cell-based. Summed up: as §1
Assay [10] relates to Bel-7402. The assay is described as follows: Induction of apoptosis in human Bel7402 cells assessed as late apoptotic cells at 0.1 uM after 72 hrs by Annexin V/propidium iodide staining based flow cytometric analysis (reference value: 3.6%). It counts as functional. The method, boiled down:
as §3

The nature of assay [11]: Resistance factor, ratio of IC50 for human KB/VCR cells to IC50 for human KB cells. It counts as functional. The method, boiled down:
as §4

For assay [12], the system named is Bel-7402. The assay is described as follows: Antiproliferative activity against human Bel7402 cells assessed as reduction in viability after 72 hrs by SRB assay. Format: functional, cell-based. The settings on record: Bel-7402, 72 h. The method, boiled down: as §1
Assay [13] relates to K562/Adr. The assay is described as follows: Antiproliferative activity against human K562/ADR cells after 72 hrs by MTT assay. It counts as functional, cell-based. The method, boiled down: as §1
Assay [14] deals with KB. The assay is described as follows: Antiproliferative activity against human KB cells after 72 hrs by SRB assay. Format: functional, cell-based. Summed up: as §1
In a further assay the test system is Zip-177. The assay can be described thus: Cell cycle arrest in human Zip-177 cells assessed as delay in progression of S-phase to G2-phase at 1 to 10 nM pre-treated with aphidicolin for 16 hrs followed by compound addition measured after 24 hrs by propidium iodide staining-based flow cytometric method. It counts as functional. The method, boiled down:
(§5)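 Exponentially growing cells synchronized in early S phase with 0.2 μg/mL aphidicolin for 16 h. Cells released into fresh medium with or without compound for set times. Ethanol-fixed, stained with PI/RNase, and cell cycle distribution read by flow cytometry. Representative of three independent experiments.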

Assay [15] concerns KB. The assay can be described thus: Cell cycle arrest in human KB cells assessed as delay in progression of S-phase to G2-phase at 10 nM pre-treated with aphidicolin for 16 hrs followed by compound addition measured up to 12 hrs by propidium iodide staining-based flow cytometric method. It counts as functional. Summed up:
as §5

The subject of assay [16] is Bel-7402. The assay can be described thus: Inhibition of DNA synthesis in human Bel7402 cells assessed as BrdU incorporation at 0.1 uM preincubated for 1 hr followed by BrdU addition for 30 mins by FITC/propidium iodide staining based flow cytometry (reference value: 35.5%). It counts as functional. Set-up: scale not given: the % may be the effect or the level left. The method, boiled down:
as §2

The test system of a further assay is HL60/MX2. The assay can be described thus: Antiproliferative activity against human HL60/MX2 cells after 72 hrs by MTT assay. It counts as functional, cell-based. The settings on record: HL60/MX2, 72 h. The method, boiled down: as §1
Assay [17] is described as follows: Resistance factor, ratio of IC50 for human HL60/MX2 cells to IC50 for human HL60 cells. Format: functional. The method, boiled down: as §4
In the next assay the test system is A549. The assay is described as follows: Antiproliferative activity against human A549 cells assessed as reduction in viability after 72 hrs by SRB assay. The following applies: A549, 72 h. Format: functional, cell-based. The method, boiled down:
as §1

A further assay concerns KB-V1. The assay can be described thus: Growth inhibition of human KBV1 cells after 8 days by methylene blue-staining based spectrophotometry. Format: functional. The following applies: KB-V1, 192 h.
Assay [18] concerns K562/Adr. The assay is described as follows: Effect on P-gp expression in human K562/ADR cells up to 10 uM after 24 hrs by Western blot analysis. Format: functional, cell-based.
Assay [19] can be described thus: Growth inhibition of human KB-7d cells after 8 days by methylene blue-staining based spectrophotometry. It counts as functional. The following applies: KB7D, 192 h.

Each structure is given as a SMILES string. pIC50: −log10 of the molar value. The source made the active and inactive calls. The rule behind the calls is not given here.

As a reminder, the pIC50 is the IC50 on a negative log10 scale, so that one unit is a factor of ten. In the case of `COc1cc2c3c(c4ccc(O)cc4c2cc1OC)CN1CCCC[C@@H]1C3`, the viability at 0.1 µM in the assay on Bel-7402 [1] came to 72.4%. In addition, the pIC50 is 8.74 in the assay on HL-60; 8.68 with U-118-MG; 8.66 in the assay with K562; 9.00 in [9]; 8.77 with Bel-7402 [12]; 8.59 in the assay on K562/Adr [13]. Further, the values for the pIC50 with KB [14], with HL60/MX2 and with A549 were 8.92, 8.77 and 9.15, respectively. Besides, the inhibition entry in the assay with Bel-7402 [2] and in the assay with Bel-7402 [3] was “Dose-dependent effect” throughout. Besides, the Activity with Bel-7402 [4] is listed as 3.93%; in the assay on Bel-7402 [5] it was 5.16%; in the assay with Bel-7402 [8] it was 2.57%; in the assay on Bel-7402 [10], 19.8%; in the assay with Bel-7402 [16], 4.83%. Besides, the “Ratio IC50” value in [6] amounted to 1.2; in [11] it was 0.8; in [17], 0.9. The outcome in the assay with Bel-7402 [7] was inactive. The result in the assay with Zip-177 and with KB [15] was Active.

The GI50 is the concentration that inhibits growth by half. Consider `COc1cc2c3c(c4cc(OC)c(OC)cc4c2cc1OC)[C@H](O)[C@@H]1CCCN1C3`, for which, in the assay with Bel-7402 [1], the viability at 0.1 µM worked out at 94.6%. Moreover, the pIC50 in the assay with HL-60 was 6.67; in the assay with U-118-MG, 6.78; in the assay with K562, 7.01; in [9] it was 7.19; in the assay on Bel-7402 [12], 6.96; in the assay on K562/Adr [13] it was 6.86. In addition, the pIC50 in the assay on KB [14] was 7.24; in the assay on HL60/MX2, 6.56; with A549 it was 6.55. Moreover, in the assay on Bel-7402 [2], the inhibition result was “Dose-dependent effect”. Moreover, the Activity is on record as 2.86% in the assay on Bel-7402 [5], 0.37% in the assay on Bel-7402 [8], 2.22% in the assay on Bel-7402 [10] and 32.5% with Bel-7402 [16]. For the same molecule, the figures for the “Ratio IC50” value in [6], in [11] and in assay [17] were 1.4, 1.1 and 1.3, respectively. Further, the GI50 (in the assay with KB-V1; in assay [19]) was 0.03 µM each time. In addition, the result in the assay with K562/Adr [18] was inactive.
